Screening results: PubChem BioAssay, several laboratories
Ecoli WT expand – growth inhibitors of wild-type E. coli, primary screen, strain BW25113, expanded library, OD600; OD600 absorbance; growth inhibition, % at 100 µM; actives 0.15% (n = 98,000);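 active means growth inhibition above about 50% at one test dose, limit read from the data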;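 further: growth measured after 20 h incubation at 37 °C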
PostGolgi yeast – phenotypic screen on post-Golgi transport, primary screen; post-Golgi transport phenotypic cell assay; inhibition, % at 10 µM; actives 0.9% (n = 98,000); AID 739, 2007;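 further: yeast cells grown in 1536-well plates; yeast grown about 18 h at 30C before absorbance read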
PTK2B oligo ant – antagonists of Pyk2 self-association, primary screen, Q293 cells, FERM NanoBiT luminescence, HTS. stronger effect = lower value. Protein-tyrosine kinase 2-beta (Homo sapiens), Q14289. actives 0.83% (n = 99,000). z-score (the deposit names both 25 µM and 10 µM);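 active means Z-score of -3 or lower, scaled per plate to the spread of control and sample wells; inactive means z-score above -3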;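 further: negative z-score means lost luminescence so less FERM oligomerization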
Target sequence (Q14289 whole entry, looked up): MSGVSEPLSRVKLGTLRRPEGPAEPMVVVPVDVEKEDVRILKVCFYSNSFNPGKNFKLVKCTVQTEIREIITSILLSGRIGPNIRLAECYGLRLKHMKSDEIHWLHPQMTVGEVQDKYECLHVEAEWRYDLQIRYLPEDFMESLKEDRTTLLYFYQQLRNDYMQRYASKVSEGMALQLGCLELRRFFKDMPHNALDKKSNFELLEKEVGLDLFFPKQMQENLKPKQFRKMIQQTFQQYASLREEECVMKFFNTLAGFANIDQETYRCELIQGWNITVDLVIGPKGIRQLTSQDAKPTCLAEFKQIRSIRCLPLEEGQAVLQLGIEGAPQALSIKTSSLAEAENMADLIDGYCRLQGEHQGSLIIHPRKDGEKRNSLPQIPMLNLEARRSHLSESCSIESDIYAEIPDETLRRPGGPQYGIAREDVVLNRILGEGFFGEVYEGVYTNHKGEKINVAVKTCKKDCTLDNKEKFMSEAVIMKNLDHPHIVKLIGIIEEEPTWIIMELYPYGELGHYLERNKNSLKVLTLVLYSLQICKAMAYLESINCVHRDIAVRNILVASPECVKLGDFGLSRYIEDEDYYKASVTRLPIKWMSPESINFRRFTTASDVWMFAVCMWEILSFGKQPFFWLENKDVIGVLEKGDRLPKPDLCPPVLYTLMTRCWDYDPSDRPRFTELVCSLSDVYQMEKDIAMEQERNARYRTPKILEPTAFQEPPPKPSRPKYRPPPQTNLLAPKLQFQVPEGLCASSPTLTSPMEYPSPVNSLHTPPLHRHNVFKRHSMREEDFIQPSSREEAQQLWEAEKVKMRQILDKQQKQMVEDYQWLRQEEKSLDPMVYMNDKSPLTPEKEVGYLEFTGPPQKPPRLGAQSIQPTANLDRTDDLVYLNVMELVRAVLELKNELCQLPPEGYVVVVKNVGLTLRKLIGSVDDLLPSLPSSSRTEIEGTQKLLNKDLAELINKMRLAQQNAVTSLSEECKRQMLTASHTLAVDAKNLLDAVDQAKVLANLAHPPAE
PostGolgi ctrl – growth inhibition of yeast control strain, primary screen, counter-screen for post-Golgi transport modulator project. efflux-deficient yeast background strain, growth absorbance A615, 16 h. inhibition, % at 10 µM. actives 5% (n = 98,000). AID 738, 2007
Ecoli tolC – growth inhibitors of E. coli tolC mutant, primary screen, strain BW25113 ΔtolC::kan, 384-well; growth inhibition, % at 10 µM (by protocol); OD615; actives 2.2% (n = 65,000); AID 573, 2007;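 active means growth inhibition at or above a cutoff equal to the mean over every tested compound plus 3 SD, cut at about 60% in these data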;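 further: growth measured after 20 h incubation at 37 °C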
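Assay system: tolC-deleted E. coli BW25113. Medium: kanamycin-containing LB broth (50 µg/mL). Dosing: 10 µM final, single dose. Timing: bacterial growth with compound for 20 h at 37 °C. Detection: A615 absorbance measurement. Read-out basis: growth inhibition in percent.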
Candida biofilm – clotrimazole potentiators killing Candida biofilms, primary screen, with clotrimazole, Alamar Blue | inhibition, % at 6 µM | C. albicans biofilm + clotrimazole | AID 834, 2007 | actives 0.14% (n = 85,000);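 active means inhibition above 20%; inactive means inhibition below 20%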;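 further: preformed 24 hr biofilms exposed to compound for 48 hr; 0% = biofilm without compound and 100% = blank killed by clotrimazole plus chlorhexidine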
Numbers without * were called inactive; / = no result given. Rows were chosen to be rich in hits. Some 6.5% of all compounds tested hit in one or more screens of this group. Unless noted, no stated cut-off is given here; in the data, active means inhibition above about 30%; inactive means the rest.

SMILES | Ecoli WT expand | PostGolgi yeast | PTK2B oligo ant | PostGolgi ctrl | Ecoli tolC | Candida biofilm
Cc1nn(-c2ccccc2)c2c1C1(C(=O)Nc3ccccc31)N1C(=N2)Sc2ccccc21 (stereo not drawn) | -7 | 9 | -4.2* | 12 | 41 | 5
Cc1nn(Cc2ccccc2Cl)c(C)c1NC(=O)NC12CC3CC(CC(C3)C1)C2 | -9 | -5 | -2.9 | 35* | / | /
COc1ccc(N2C(=O)CC(NCc3ccc(F)cc3)C2=O)cc1 (stereo not drawn) | / | / | 0.51 | / | / | 10
Cc1cccn2c(=O)c3cc(C(=O)NCc4ccco4)c(=N)n(CCc4ccccc4)c3nc12 | / | / | / | / | 65* | 10
CCOC(=O)N1CCc2c(sc(NC(=O)c3ccc(Cl)s3)c2C(N)=O)C1 | -4 | 3 | / | 22 | 73* | /
OC(c1cccs1)(c1cccs1)C1C[N+]2(CF)CCC1CC2 (stereo not drawn) | 3 | 24 | 0.66 | -3 | / | /
CCOC(=O)C1=C(CC)Nc2ccccc2N=C1NC(=O)Nc1ccc(Cl)c(Cl)c1 | 18 | 73* | -4.1* | 66* | / | /
COc1ccc(CCC(C)Nc2cccc(F)c2)cc1 (stereo not drawn) | -1 | 0 | -0.88 | -1 | / | /
CC1CC2(CCCCC2)Nc2c1ccc1ccccc21 (stereo not drawn) | / | / | -0.55 | / | / | 0
COCCCNC(=O)CS(=O)(=O)Cc1nc(-c2ccccc2C)oc1C | -6 | 8 | / | 2 | -7 | /
O=C(NCC(c1cccnc1)N1CCN(c2ccc(F)cc2)CC1)c1cccc(Cl)c1 (stereo not drawn) | 3 | 77* | -0.11 | 91* | 6 | 10
CN(Cc1ccccc1)c1nc(N)c([N+](=O)[O-])c(Nc2cccc(F)c2)n1 | -6 | 22 | -0.84 | 27 | / | 2
COC(=O)c1ccc(O)c(Sc2cc(C(=O)OC)ccc2O)c1 | 21 | -1 | 1.1 | 28 | 87* | 5
Cc1scc(C(=O)Nn2cnnc2)c1-c1ccccc1 | 6 | -10 | 0.14 | 33* | 5 | 8
O=C(c1cc(=O)[nH]c2ccccc12)N1CCN(S(=O)(=O)c2ccc3ccccc3c2)CC1 | 3 | -6 | -3.3* | 21 | / | 1
O=C(c1ccc(S(=O)(=O)N2CCC(c3nc4ccccc4s3)CC2)cc1)N1CCCCC1 | / | / | 1.4 | / | / | 7
Cc1ccc(-n2c(=O)[nH]cc(C(=O)Nc3ccc4c(c3)OCCO4)c2=O)cc1C | -6 | 0 | -2.3 | 5 | 67* | 3
CCOC(=O)CSCC(=O)Nc1c(C(=O)C2CC2)oc2ccccc12 | / | / | 3.1 | / | / | 3
CCOc1ccc(-c2[nH]ncc2-c2ccc(OC)c(OC)c2)c(O)c1 | -1 | -2 | -1.2 | 12 | 40 | 0
Cc1nn(C(C)(C)C)c(OC(=O)c2ccc3c(c2)OCO3)c1Sc1ccccc1 | -13 | -8 | -0.92 | 10 | / | 0
COc1ccccc1NC(=O)C/C(N)=N/O | -1 | -6 | -0.08 | 10 | / | /
CN(C(=O)c1cccc(Nc2ccc(-c3ccc4c(c3)OCCO4)nn2)c1)C1CCCCC1 | / | / | -3.6* | / | / | 6
C=CCc1ccc(OCC(O)CN2CCC(Cc3ccccc3)CC2)c(OC)c1 (stereo not drawn) | 18 | 98* | 0.49 | 63* | / | 0
CC(=O)Nc1ccc(S(=O)(=O)Nc2ncccn2)cc1 | 1 | -4 | 0.35 | -12 | -9 | 6
CC(c1ccc(Cl)cc1)n1c(-c2ccc3ccccc3n2)n[nH]c1=S (stereo not drawn) | 2 | 3 | -0.49 | 55* | / | /
SMILES | Ecoli WT expand | PostGolgi yeast | PTK2B oligo ant | PostGolgi ctrl | Ecoli tolC | Candida biofilm
COc1cc(NC(=O)c2c(-c3ccccc3Cl)noc2C)c2ncccc2c1 | / | / | / | / | 17 | 3
COc1ccc(OC)c(NC(=O)C2C3CCC(O3)C2C(=O)O)c1 (stereo not drawn) | 3 | 7 | / | 13 | -6 | -2
CCN1C(=O)CC(N2CCC(C(=O)OC)CC2)C1=O (stereo not drawn) | -3 | 4 | -0.19 | 32* | -22 | 6
CCCCCC(=O)N/N=C/c1ccc([N+](=O)[O-])o1 | 60* | 0 | -0.62 | 2 | / | /
C=CCOc1c(Cl)cc(C2NC(=O)NC(C)=C2C(=O)OC)cc1Cl (stereo not drawn) | -12 | 7 | -2.4 | 51* | 18 | 1
OC(CN1CCN(c2ccccc2)CC1)Cn1c2ccccc2c2ccccc21 (stereo not drawn) | -11 | -1 | -1.4 | 36* | / | 4
O=S(=O)(c1ccc(Cl)c(C(F)(F)F)c1)N1CCN(CC(O)COCC2CCCO2)CC1 (stereo not drawn) | -2 | 13 | 2.2 | 21 | -3 | -1
Cc1ccc(C2CC2C(=O)NNC(=S)Nc2ccc(Cl)cc2)cc1 (stereo not drawn) | / | / | 0.12 | / | / | 0
O=C(CSc1ccc(Cl)cc1)N1CCC(c2nc3ccccc3s2)CC1 | -7 | 3 | 0.04 | 41* | / | /
O=[N+]([O-])c1ccc(/C=N/Nc2nc(-c3ccccc3)c3cc(Br)ccc3n2)o1 | -17 | 9 | -2.2 | 64* | / | /
NC(=S)N/N=C/c1ccc(-c2ccc(Cl)c(Cl)c2)o1 | -4 | 67* | -1.3 | 81* | / | 0
COc1cc(C2C3=C(CC(C)(C)CC3=O)N(C)C(=O)N2C)cc(OC)c1OC (stereo not drawn) | 3 | 9 | 0.75 | 10 | 1 | 5
CCN(C(=O)c1cc2cc(OC)ccc2oc1=O)c1cccc(C)c1 | 4 | -5 | -0.43 | 7 | / | 5
CC1CN(C2CCN(C(=O)COc3ccc(Cl)cc3)CC2)CC(C)O1 (stereo not drawn) | 1 | -1 | 0.36 | 18 | / | 5
CC(C)c1ccc(Nc2nc(NCc3ccco3)nc(N3CCOCC3)n2)cc1 | -7 | 5 | -0.91 | 4 | 66* | /
O=C(c1cc(-c2ccc(Cl)cc2)n(-c2ccc(Cl)c(Cl)c2)n1)N1CCOCC1 | -9 | -9 | -0.06 | 40* | / | /
O=C(c1ccc(COc2ccccc2Cl)o1)N1CCN(c2ccccc2)CC1 | -26 | -12 | / | 46* | 84* | 2
CCCn1c(=O)c2ccccc2n2c(SCC(=O)c3ccc(CC)cc3)nnc12 | -2 | -6 | 0.13 | 7 | / | 7
Cc1cc(C(=O)N2CCN(CCc3ccccc3)CC2)no1 | 0 | -1 | -0.25 | -2 | -5 | 0
COc1ccc(C(C(=O)OC(C)CN(C)C)c2ccccc2)cc1 (stereo not drawn) | 3 | 35* | 0.56 | 1 | -18 | /
CC(NC(=O)c1ccc(CS(=O)(=O)Cc2ccccc2F)o1)c1ccc2c(c1)OCCO2 (stereo not drawn) | -14 | 1 | 0.51 | 8 | 7 | 3
Clc1ccc2nc(N3CCNCC3)nc(-c3ccccc3)c2c1 | 55* | 25 | -1.2 | 14 | 18 | 1
CC(C)CN1C(=O)c2ccc(NC(=O)c3cccs3)cc2C1=O | -11 | -3 | -2.1 | 6 | / | 4
